{
  "source": "paper PMC11227858",
  "about": "(Drug Design, Development and Therapy, 2024)",
  "key": {"[1]": {"assay_type": "in vivo, human"}, "Safety evaluation": {"assay": "Safety evaluation", "assay_type": "in vivo, human", "method_in_brief": "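Adults with chronic musculoskeletal non-cancer pain received one 2-min IV injection in a single-centre, open-label, ascending-dose design, with a 2-person 0.75 mg pretest. Monitoring covered vital signs to 72 h, SpO2 to 8 h, Holter from −30 min to 24 h, ECG at 48/72 h, 72 h labs, and injection-site checks to 6 h. AEs were graded by system/severity and drug relation; groups compared by Fisher's exact or chi-square.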"}},
  "note": "Entries after “also recorded” stand apart in the source; their conditions may differ.",
  "data": [
    {"smiles": "COc1ccsc1CNCC[C@@]1(c2ccccn2)CCOC2(CCCC2)C1", "note": "[Oliceridine, [(3-methoxythiophen-2-yl)methyl]({2-[(9R)-9-(pyridin-2-yl)-6-oxaspiro-[4.5]decan-9-yl]ethyl})amine]", "values": [
      {"measurement": "Participants achieving Cmax approximately 2 minutes post-administration", "setting": "[1]; 0.75 mg group (11 of 12)", "result": 91.7, "unit": "%"},
      {"measurement": "Participants reaching Cmax around 5 minutes", "setting": "[1]; 0.75 mg group (one participant)", "result": 8.3, "unit": "%"},
      {"measurement": "Participants attaining peak concentration at about 2 min", "setting": "[1]; 1.5 mg group (9 of 10)", "result": 90, "unit": "%"},
      {"measurement": "Participants attaining peak concentration at about 3 min", "setting": "[1]; 1.5 mg group (one participant, intravenous line blockage)", "result": 10, "unit": "%"},
      {"measurement": "Participants attaining peak at around 10 min", "setting": "[1]; 3.0 mg group (1 participant)", "result": 10, "unit": "%"},
      {"measurement": "Participants attaining peak at about 2 min", "setting": "[1]; 3.0 mg group (4 of 10)", "result": 40, "unit": "%"},
      {"measurement": "Participants attaining peak at approximately 5 min", "setting": "[1]; 3.0 mg group (5 participants)", "result": 50, "unit": "%"},
      {"measurement": "Tmax", "setting": "[1]; human, plasma, iv", "result": "2.04 to 4.98", "unit": "min"},
      {"measurement": "half-life", "setting": "[1]; human, plasma, iv", "result": "111 to 125", "unit": "min"},
      {"measurement": "Safety and tolerability", "setting": "Safety evaluation; Chinese patients with chronic non-cancer pain, 0.75 mg to 3.0 mg", "result": "safe and well tolerated"},
      {"measurement": "TEAEs leading to discontinuation of the study", "setting": "Safety evaluation; all doses", "result": "none of the TEAEs led to discontinuation of the study"},
      {"measurement": "Severe TEAEs", "setting": "Safety evaluation; all doses, 32 participants", "result": "no reports of severe TEAEs"},
      {"measurement": "Serious adverse events (SAEs)", "setting": "Safety evaluation; single IV dose 0.75-3.0 mg, 32 participants", "result": "no serious adverse events were observed; also recorded: No SAEs were reported"}
    ]}
  ]
}
